Assays:
jejuno-ileum = assay: In-situ rabbit intestinal perfusion, jejuno-ileum; format: in vivo
In short: (§1)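 Rabbits were anaesthetised with IM chlorpromazine 2 mg/kg, then ketamine 45 mg/kg twice at a 15 min interval. The segment was cannulated (duodenum 15 cm, jejuno-ileum 30 cm) and rinsed with 37 °C saline. Test compound at 30 μg/ml in PBS with 10% v/v PEG 200 was perfused at 0.27 ml/min. Effluent was collected every 10 min for 2 h, weighed and assayed by HPLC-UV at 210 nm. Fa, ARL and L95% came from second-hour, water-flux-corrected Cout/Cin. Pathway was judged from PeA dependence on water flux.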

Dissolution studies = format: physicochemical; settings: 50 rpm
In short: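 900 ml medium (0.01 M phosphate buffer), 37 ± 0.5 °C. Load: 400 mg test compound or equivalent; formulations contained avicel and aerosil. 5 ml samples withdrawn at 5, 10, 15, 30, 45 and 60 min, filtered (0.45 μm) and replaced with fresh medium. Quantified by reversed-phase C18 HPLC (0.02 M KH2PO4 pH 6.8:acetonitrile 25:75). Cumulative amount dissolved expressed as % of load. Triplicates.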

duodenum = assay: In-situ rabbit intestinal perfusion, duodenum; format: in vivo
In short: as §1

[1] = SEM in brackets, n = 3, listed as lopinavir
[2] = from regression of absorptive clearance vs water flux

Structure (SMILES): Cc1cccc(C)c1OCC(=O)N[C@@H](Cc1ccccc1)[C@@H](O)C[C@H](Cc1ccccc1)NC(=O)[C@H](C(C)C)N1CCCNC1=O [Pure Lopinavir, Lopinavir]
- ARL (anatomical reserve length) (jejuno-ileum): −240.22 cm
- %Fa/L (percentage fraction absorbed per unit length) (jejuno-ileum; SEM in brackets, n = 3): 1.17 (0.27) %cm^−1
- L95% (required length for 95% absorption) (jejuno-ileum; SEM in brackets, n = 3): 339.54 (79.03) cm
- Rout/Rin (fraction remaining after absorption) (jejuno-ileum; SEM in brackets, n = 3): 0.657 (0.083)
- L95% (required length for 95% absorption) (jejuno-ileum; [1]): 339.54 cm
- Absorption pathway: Paracellular (jejuno-ileum; [2]): 0%
- Absorption pathway: Transcellular (jejuno-ileum; [2]): 100%
- total amount liberated after 1 h (Dissolution studies; 1% w/v Tween 80 in phosphate buffer pH 6.8, 37 °C): 41.85 % of the dose
- % DE (dissolution efficiency) (Dissolution studies; 900 ml 1% w/v Tween 80 in 0.01 M phosphate buffer pH 6.8, 37 °C, 60 min, SD, n = 3): 24.96 (1.48) %
- ARL (anatomical reserve length) (duodenum): −261.18 cm
- %Fa/L (percentage fraction absorbed per unit length) (duodenum; SEM in brackets, n = 3): 1.61 (0.454) %cm^−1
- L95% (required length for 95% absorption) (duodenum; SEM in brackets, n = 3): 276.18 (121.5) cm
- Rout/Rin (fraction remaining after absorption) (duodenum; SEM in brackets, n = 3): 0.759 (0.068)
- L95% (required length for 95% absorption) (duodenum; [1]): 276.18 cm
- Absorption pathway: Paracellular (duodenum; [2]): 38.3%
- Absorption pathway: Transcellular (duodenum; [2]): 61.7%

From paper PMC9272570 (Journal of Drug Delivery Science and Technology, 2022)
